Data taken from PubChem BioAssay AID573 (SRMLSC, 2007).
The whole screen tested about 65,000 compounds, of which about 1,400 (2.2%) were called active. The sample as a whole holds a higher share of actives than the screen did. Unmarked numbers belong to inactive results.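 How the source made its calls: active means growth inhibition at or above a cutoff equal to the mean over every tested compound plus 3 SD (cut at about 60% in these data); inactive means the rest.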

Assay: growth inhibitors of E. coli tolC mutant, primary screen, strain BW25113 ΔtolC::kan, 384-well (AID 573);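 further: growth measured after 20 h incubation at 37 °C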
Conditions: OD615, hits give high values, screened at 10 µM (by protocol)
In short: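 Assay system: tolC-deleted E. coli BW25113. Medium: kanamycin-containing LB broth (50 µg/mL). Dosing: 10 µM final, single dose. Timing: bacterial growth with compound for 20 h at 37 °C. Detection: A615 absorbance measurement. Read-out basis: growth inhibition in percent.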
For `CC(C)COC(=O)C1C2C=CC3(CN(C(C)c4ccc(Br)cc4)C(=O)C13)O2` (configuration not stated), the growth inhibition was -3.74%.
`COC(=O)c1ccc(/C=N\n2c(C)nnc2C)cc1` gave a growth inhibition of -9.6%.
For `CCCC(=O)NC(C)C(c1cccs1)N1CCN(c2ccccc2)CC1` (configuration not stated), the growth inhibition was 1.14%.
`O=S(=O)(c1ccc(F)cc1)N1CCN(Cc2ccccc2C(F)(F)F)CC1` showed a growth inhibition of 38.3%.
Work on `COc1cccc(NC(=O)C2CCCN2C(=O)OCc2ccccc2)c1` (configuration not stated) yielded a growth inhibition of -9.18%.
With `Cc1nc(SCC(=O)Nc2cc(C)on2)c2c3c(sc2n1)CCCC3` the growth inhibition was 12.3%.
Compound `CCN1CCCC1CNc1ncnc2c1[nH]c1ccc(F)cc12` (configuration not stated) has a growth inhibition of 3.38%.
For `Cc1cc(C)c(C#N)c(SCc2ccc3c(c2)OCO3)n1`, the growth inhibition was 62.3% (active).
In the case of `Cc1cc(C)c(C#N)c(SCS(=O)c2ccc(C(C)(C)C)cc2)n1` (configuration not stated), the growth inhibition is reported as 70.6% (active).
`CC1=CC(C)(C)N(C(=O)CSc2nccn2C)c2cc(C)ccc21` showed a growth inhibition of 5.87%.
For `O=C(NCc1cccs1)C1CCN(S(=O)(=O)c2ccc3c(c2)OCCO3)CC1`, the growth inhibition was -14.5%.
With `COC(=O)c1cccc(NC(=O)CSc2nc(C)cc(=O)[nH]2)c1` the growth inhibition was 10.2%.
With `Clc1ccccc1CSc1nnc(-c2ccco2)c(-c2ccco2)n1` the growth inhibition was 9.86%.
`C=CCn1cnc2scc(-c3ccccc3)c2c1=O` gave a growth inhibition of 6.35%.
Work on `CCn1c(SCC(=O)Nc2nc3ccc(OC)cc3s2)nnc1-c1ccoc1C` yielded a growth inhibition of 27.9%.
With `COc1ccc(Nc2oc(-c3ccccc3Cl)nc2C#N)cc1` the growth inhibition was 9.32%.
Work on `N#CCCN(CCC#N)c1nnc(-c2ccccc2)s1` yielded a growth inhibition of 16.1%.
`O=C(Nc1cccc(F)c1)c1ccc(S(=O)(=O)N2CCCC2)cc1` gave a growth inhibition of 8.01%.
For `CS(=O)(=O)NCc1ccc(C(=O)NCc2ccccc2)cc1`, the growth inhibition was -9.06%.
With `N#Cc1nc(Cc2ccccc2)oc1NCCc1ccccc1` the growth inhibition was 74.2% (active).
In the case of `CCCC(=O)N1c2ccccc2NC2=C(C(=O)CCC2)C1c1ccc(F)cc1` (configuration not stated), the growth inhibition is reported as 55.5%.
For `c1ccc(CSc2nnc(-c3ccco3)c(-c3ccco3)n2)cc1`, the growth inhibition was 72.5% (active).
In the case of `CCOC(=O)c1nnn(-c2nonc2OC)c1-c1ccccc1`, the growth inhibition is reported as 8.09%.
`C1=C(N2CCOCC2)/C(=C/c2nc3ccccc3[nH]2)CC1` gave a growth inhibition of -16.7%.
Compound `COc1ccc2c(c1)CCc1c(C(=O)Nc3c(C)n(C)n(-c4ccccc4)c3=O)noc1-2` has a growth inhibition of -4.64%.
`Cc1ccc(F)cc1NC(=O)c1cccc(N(C)C)c1` showed a growth inhibition of -26.6%.
Compound `CCN=C1SC(CC(=O)Nc2ccc(C)cc2)C(=O)N1CC` (configuration not stated) has a growth inhibition of -9.63%.
In the case of `Cc1ccc(OCC(=O)Nc2ccc(-c3nnc(-c4ccco4)o3)cc2)cc1`, the growth inhibition is reported as -19.2%.
In the case of `CCCn1c(=O)c2[nH]c(C3CCCC3)nc2n(CCC)c1=O`, the growth inhibition is reported as 5.97%.
Compound `COc1ccccc1-c1c(C)nn2c(C)c(C(C)=O)cnc12` has a growth inhibition of 15.8%.
In the case of `CCn1cc(C(=O)NCc2ccc3c(c2)OCO3)c2cc(OC)c(OC)cc2c1=O`, the growth inhibition is reported as -12.7%.
With `COc1ccc(CCNS(=O)(=O)c2ccc(F)cc2)cc1OC` the growth inhibition was -5.35%.
`Cc1cccc(C(=O)Nc2ccc(CC(=O)O)cc2)c1` gave a growth inhibition of -16%.
For `C=CCn1c(N)c(S(=O)(=O)c2cccs2)c2nc3ccccc3nc21`, the growth inhibition was 26.6%.
Work on `Cc1cc(Nc2ccccc2)n(C(=O)c2ccc(N)cc2)n1` yielded a growth inhibition of 25.2%.
For `O=C1NC(Nc2nc3ccccc3s2)(C(F)(F)F)C(=O)N1C1CCCCC1` (configuration not stated), the growth inhibition was 100% (active).
For `O=C(Nc1nc(-c2ccncc2)cs1)C1COc2ccccc2O1` (configuration not stated), the growth inhibition was 36.7%.
`O=C(CCCCn1c(=O)[nH]c2ccccc2c1=O)NCc1ccc2c(c1)OCO2` gave a growth inhibition of 1.02%.
Compound `CCC(Oc1ccccc1)C(=O)NCc1cccnc1` (configuration not stated) has a growth inhibition of -6.02%.
In the case of `CCCc1nc2ccccc2c(=O)n1NC(=O)c1c(O)c2ccccc2[nH]c1=O`, the growth inhibition is reported as 72.5% (active).
For `CC1CCCN(c2ccc(C(=O)NCCc3ccccc3)cn2)C1` (configuration not stated), the growth inhibition was 61.4% (active).
For `CCCCCCn1c(CN2CCCC(C)C2)nc2c1c(=O)n(C)c(=O)n2C` (configuration not stated), the growth inhibition was 60.7% (active).
With `N#Cc1nc(COc2ccc(-c3ccccc3)cc2)oc1NCc1cccnc1` the growth inhibition was 88.7% (active).
`O=C(NCCCNCc1ccccc1)c1ccc(/C=N/O)nc1` showed a growth inhibition of -12.5%.
For `COCCn1c(C)cc(C(=O)CSc2ncnc3sc4c(c23)CCC4)c1C`, the growth inhibition was 0.17%.
In the case of `CC(C)CNC(=O)c1cc(-c2ccc(Br)cc2)on1`, the growth inhibition is reported as 1.43%.
For `CCCCCCn1c(SCC(=O)c2ccccc2)nc2c1c(=O)[nH]c(=O)n2C`, the growth inhibition was 14.9%.
